Screens from PubChem.
FN deposit inh = inhibitors of fibronectin matrix deposition, primary screen, AH1F cells, Alexa488-fibronectin fluorescence, plate reader; AH1F fibroblasts, overnight; inhibition, % at 12.6 µM; actives 0.086% (n = 350,000); AID 743247, 2014;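 active = mean inhibition across replicates of 30% or more, regardless of how many single replicates reach that level; inconclusive = mean under 30% yet at least half of replicates reach 30%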
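test system = AH1F fibroblasts assembling fluorescent fibronectin matrix | quantity = 10000 AH1F cells per well | buffer or medium = DMEM plus 2% serum, read in PBS | doses = single dose, pinned | incubation = 1 h cell attachment, overnight exposure to compound and label | detection = fluorescence at 485 nm excitation, 525 nm emission | read-out basis = inhibition from reduced deposited-fibronectin fluorescence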
Ecoli rRNA inh = reduced GFP signal of wild-type E. coli, primary screen, bacterial rRNA inhibitor project, GFP/RFP fluorescence, OD600, single point; actives 1.6% (n = 350,000); GFP signal change (wild-type ribosome), % (test concentration not listed); E. coli WT GFP vs humanized-ribosome RFP mutants, 24 h; hits give low values; DMSO median 0, no signal -100;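 active = significant combined selectivity score with lowered wild-type GFP, culture density cut under 30%, mutant RFP and density less affected; inactive = any of these conditions unmet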
PvdQ inh = P. aeruginosa PvdQ acylase inhibitors, primary screen, biochemical, fluorescence, plate reader and imaging, single point | actives 0.063% (n = 340,000) | AID 488965, 2010 | inhibition, % at 10 µM | purified PvdQ acylase; in the data active = inhibition above about 30%, passing the limit was not always enough; inconclusive = no clear call, values can overlap the other calls
ERp5 block = inhibitors of ERp5-driven insulin aggregation, primary screen, biochemical, turbidity, absorbance 650 nm, single point; Protein disulfide-isomerase A6 (Homo sapiens), Q15084; 90 min; actives 0.05% (n = 350,000); inhibition, % at 9.99 µM;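 active = mean replicate inhibition above about 25%, with every replicate also reaching it, limit read from the data, passing the limit was not always enough; inconclusive = only one of those two criteria met; inactive = neither criterion met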
PDI turbidity = inhibitors of human PDI, primary screen, biochemical, turbidity, single point, plate reader; PDI insulin aggregation turbidity, A650, 90 min; AID 588391, 2011; Protein disulfide-isomerase (Homo sapiens), P07237; inhibition, % at 10 µM; actives 0.052% (n = 350,000);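 active = mean inhibition across replicates of 30% or more, whatever share of single replicates reach that level; inconclusive = mean inhibition below 30% while every single replicate reaches 30%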
Target sequence (P07237 whole entry, looked up): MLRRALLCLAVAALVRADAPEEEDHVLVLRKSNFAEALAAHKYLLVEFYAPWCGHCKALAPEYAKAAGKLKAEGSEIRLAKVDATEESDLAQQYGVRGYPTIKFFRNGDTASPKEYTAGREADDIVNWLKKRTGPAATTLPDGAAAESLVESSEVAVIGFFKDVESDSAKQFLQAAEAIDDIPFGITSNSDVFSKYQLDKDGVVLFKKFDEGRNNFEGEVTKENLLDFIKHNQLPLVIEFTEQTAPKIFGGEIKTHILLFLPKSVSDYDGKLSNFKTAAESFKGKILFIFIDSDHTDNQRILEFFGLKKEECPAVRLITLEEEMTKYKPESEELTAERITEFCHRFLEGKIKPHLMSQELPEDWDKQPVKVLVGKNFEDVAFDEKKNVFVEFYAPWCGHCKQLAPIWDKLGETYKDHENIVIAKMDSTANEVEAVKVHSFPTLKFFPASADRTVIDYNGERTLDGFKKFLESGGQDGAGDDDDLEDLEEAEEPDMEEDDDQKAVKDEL
HIV Env fusion = inhibitors of HIV-1 Env-driven cell-cell fusion, primary screen, HeLa-JRFL effector, CEM21 target cells, luciferase; actives 1.1% (n = 360,000); inhibition, % at 12.3 µM; AID 651610, 2012;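 active = mean replicate inhibition score of at least 50 and every replicate individually at or above 50; inconclusive = only one of the two criteria met; inactive = mean below 50 and not all replicates reaching 50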
AID977621 = growth inhibition of wild-type GFP E. coli, dose response, H69 mutant RFP, cherry-pick; AID 977621, 2014; E. coli wild-type GFP strain growth, fluorescence, 24 h; 1,900 tested, under 10 active; activity change, negative = inhibition at 50 µM; shares compounds with Ecoli rRNA inh;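 active = Wild-type ribosome reporter drop at least double the humanized mutant ribosome reporter drop, growth loss under a set limit; inconclusive = no clear call, values can overlap the other calls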;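 also: wild-type GFP and H69 mutant RFP strains grown together 50/50 in each well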
AID977628 = E. coli growth inhibition, wild-type GFP versus h24 humanized RFP strain, dose response, h24 mutant RFP vs wild-type GFP, cherry-pick | activity change, negative = inhibition at 50 µM | 1,900 tested, under 10 active | AID 977628, 2014 | E. coli WT GFP strain growth, fluorescence, 24 h | shares compounds with Ecoli rRNA inh;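 active = compound lowering the normal-ribosome reporter at least twice as much as the humanized-ribosome reporter, growth loss under a set limit; inconclusive = no clear call, values can overlap the other calls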;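 also: wild-type GFP and h24 humanized RFP strains co-cultured 1 to 1 per well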
Numbers stand for hits; ! = not confirmed by another sample; [ ] = remark or other dose. Hits are enriched below; roughly 2.2% of the tested compounds scored in any of these assays.

Screening C[C@@H]1CN([C@@H](C)CO)C(=O)c2cc(NC(=O)Nc3cccc4ccccc34)ccc2O[C@@H]1CN(C)S(=O)(=O)c1cn(C)cn1 returned Ecoli rRNA inh inactive and ERp5 block inactive.
For C[C@H]1CN([C@@H](C)CO)S(=O)(=O)c2ccc(-c3ccccc3)cc2O[C@H]1CN(C)C(=O)c1ccccc1F the results were FN deposit inh inactive, Ecoli rRNA inh inactive and HIV Env fusion inactive.
For C[C@@H]1CN([C@@H](C)CO)S(=O)(=O)c2ccc(C3=CCCCC3)cc2O[C@@H]1CN(C)S(=O)(=O)c1ccc(F)cc1 the results were Ecoli rRNA inh inactive, ERp5 block inactive and HIV Env fusion 62[16.7 µM].
Screening COc1ccc(Nc2nc(N)c([N+](=O)[O-])c(N3CCCC3)n2)cc1 returned FN deposit inh inactive, Ecoli rRNA inh -21, PvdQ inh inactive, ERp5 block inactive, PDI turbidity inactive, HIV Env fusion inactive, AID977621 inactive and AID977628 inactive.
Oc1c(Cl)cc(Cl)cc1/C=N/NC(=S)NC1CC2C=CC1C2 (stereo unspecified) was read as FN deposit inh inactive, Ecoli rRNA inh -31, PvdQ inh inactive, ERp5 block inactive, PDI turbidity inactive and HIV Env fusion inactive.
For C[C@H](CO)N1C[C@H](C)[C@@H](CN(C)S(=O)(=O)c2ccc(F)cc2)Oc2ccc(NC(=O)CCN3CCOCC3)cc2CC1=O the results were Ecoli rRNA inh inactive and ERp5 block inactive.
`Cc1noc(C)c1NC(=O)Nc1ccc2c(c1)C(=O)N([C@H](C)CO)C[C@@H](C)[C@H](CN(C)C(=O)Nc1ccc3c(c1)OCO3)OCCCC[C@@H](C)O2` gave FN deposit inh inactive, Ecoli rRNA inh inactive, ERp5 block inactive, HIV Env fusion inactive, AID977621 inactive and AID977628 inconclusive.
Screening O=C(Nc1ccc(Cl)c(Cl)c1)N[C@H]1CC[C@@H](CCn2cc(C3CCCCC3)nn2)O[C@H]1CO returned FN deposit inh inactive, Ecoli rRNA inh inactive, ERp5 block inactive and HIV Env fusion inactive.
Screening Clc1ccc2nc(CN3CCCc4ccccc43)cn2c1 returned Ecoli rRNA inh -20!, PvdQ inh inactive, ERp5 block inactive, PDI turbidity inactive and AID977621 inactive.
For C[n+]1ccccc1/C=C/c1cc(Br)ccc1O the results were FN deposit inh inactive, Ecoli rRNA inh -21.3, PvdQ inh inactive, ERp5 block inactive, PDI turbidity inactive, HIV Env fusion inactive and AID977628 inconclusive.
`COc1ccc(-c2cc(C(=O)N3CCCCC3)no2)cc1OC` gave Ecoli rRNA inh -22.6, PvdQ inh inactive, ERp5 block inactive, PDI turbidity inactive, AID977621 inactive and AID977628 inconclusive.
`CCOC(=O)c1sc(NC(=O)CN2CCN(c3ccccc3)CC2)nc1C` gave FN deposit inh inactive, Ecoli rRNA inh -20, PvdQ inh inactive, ERp5 block inactive, PDI turbidity inactive, HIV Env fusion inactive and AID977628 inactive.
Cc1ccc(-c2c(=O)n(O)c3ccccc3[n+]2[O-])cc1 was read as FN deposit inh inactive, Ecoli rRNA inh -17, PvdQ inh inactive, ERp5 block inactive, PDI turbidity inactive, HIV Env fusion inactive, AID977621 inactive and AID977628 inconclusive.
For O=[N+]([O-])c1ccc(/C=C/c2ccc3cccc([N+](=O)[O-])c3n2)cc1 the results were FN deposit inh inactive, Ecoli rRNA inh -18, PvdQ inh inactive, ERp5 block inactive, PDI turbidity inactive, HIV Env fusion inactive, AID977621 inactive and AID977628 inactive.
For C=CC[n+]1c(-c2ccc(C)cc2)csc1Nc1c(C)n(C)n(-c2ccccc2)c1=O the results were FN deposit inh inactive, Ecoli rRNA inh inactive, PvdQ inh inactive, ERp5 block inactive, PDI turbidity inactive and HIV Env fusion inactive.
O=C(CCCOc1ccc(Cl)cc1Cl)Nc1ccccc1C(=O)O was read as FN deposit inh inactive, Ecoli rRNA inh -30, PvdQ inh inactive, ERp5 block inactive, PDI turbidity inactive, HIV Env fusion inactive and AID977621 inactive.
`C[C@@H]1CN([C@H](C)CO)C(=O)Cc2cc(NC(=O)Nc3ccc4c(c3)OCO4)ccc2O[C@H]1CN(C)S(=O)(=O)c1cccs1` gave Ecoli rRNA inh inactive and HIV Env fusion inactive.
`Cc1ccc(-c2nc(NC(=O)CSc3nnc(C)s3)ns2)cc1` gave FN deposit inh inactive, Ecoli rRNA inh inactive, PvdQ inh inactive, ERp5 block inactive and HIV Env fusion inactive.
For CC1=NN(c2ccccc2)C(=O)C1/C=C1\NC(=S)NC1=O (stereo unspecified) the results were Ecoli rRNA inh inactive, PvdQ inh inactive, ERp5 block inactive, PDI turbidity inactive and HIV Env fusion inactive.
`CCC[N+](CC#CCO)(CC#Cc1ccccc1)CCC` gave FN deposit inh inactive, Ecoli rRNA inh inactive, PvdQ inh inactive, ERp5 block inactive, PDI turbidity inactive and HIV Env fusion inactive.
Cc1nc(Nc2ccc(O)cc2)c2c3c(sc2n1)CCCC3 was read as FN deposit inh inactive, Ecoli rRNA inh inactive, PvdQ inh inactive, ERp5 block inactive, PDI turbidity inactive and HIV Env fusion inactive.
Cc1ccc(-c2nc(CN3CCCCC3c3cccc(F)c3)c(C)o2)o1 (stereo unspecified) was read as Ecoli rRNA inh -18, PvdQ inh inactive, ERp5 block inactive, PDI turbidity inactive, HIV Env fusion inactive, AID977621 inactive and AID977628 inactive.
For CC(C)(C)C(=O)c1sc(Nc2ccccc2)nc1N the results were Ecoli rRNA inh -39, PvdQ inh inactive, ERp5 block inactive and PDI turbidity inactive.
O=C1NC[C@H](CCCCN2C[C@H](Cc3ccc(O)cc3)N(Cc3ccccc3)C(=O)C2=O)N(CCc2ccc(O)cc2)C1=O was read as FN deposit inh inactive, Ecoli rRNA inh inactive, ERp5 block inactive and HIV Env fusion inactive.
`CCOc1ccc(/C=C(\C(=O)O)c2ccc(S(=O)(=O)N3CCOCC3)s2)cc1OC` gave FN deposit inh inactive, PvdQ inh inactive, PDI turbidity inactive and HIV Env fusion inactive.
COCCCn1c(C(=O)N2CCOCC2)cc2c(=O)n3cccc(C)c3nc21 was read as FN deposit inh inactive, Ecoli rRNA inh inactive, PvdQ inh inactive, ERp5 block inactive, PDI turbidity inactive and HIV Env fusion inactive.
